# Bioassay records as filed in PubChem BioAssay.
# Sampled rows, rich in hits. Any-hit rate of the full collection: about 6.1%.
# hDAT+cocaine = modulates human dopamine transporter uptake under cocaine; B-score at 10 µM; LLC-PK1 hDAT cells, [14C]-dopamine uptake with cocaine IC80; actives deviate in either direction; 1.3% of 110,000 active; Q01959; AID 449768;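 active means Z score or B-score, a plate-position-corrected score, falls beyond the plate's 99.7% confidence bounds, in either direction; inactive means both scores lie inside the 99.7% bounds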;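 further: scored against the spread of the other compound wells on the same plate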
# Target sequence (Q01959 whole entry, looked up): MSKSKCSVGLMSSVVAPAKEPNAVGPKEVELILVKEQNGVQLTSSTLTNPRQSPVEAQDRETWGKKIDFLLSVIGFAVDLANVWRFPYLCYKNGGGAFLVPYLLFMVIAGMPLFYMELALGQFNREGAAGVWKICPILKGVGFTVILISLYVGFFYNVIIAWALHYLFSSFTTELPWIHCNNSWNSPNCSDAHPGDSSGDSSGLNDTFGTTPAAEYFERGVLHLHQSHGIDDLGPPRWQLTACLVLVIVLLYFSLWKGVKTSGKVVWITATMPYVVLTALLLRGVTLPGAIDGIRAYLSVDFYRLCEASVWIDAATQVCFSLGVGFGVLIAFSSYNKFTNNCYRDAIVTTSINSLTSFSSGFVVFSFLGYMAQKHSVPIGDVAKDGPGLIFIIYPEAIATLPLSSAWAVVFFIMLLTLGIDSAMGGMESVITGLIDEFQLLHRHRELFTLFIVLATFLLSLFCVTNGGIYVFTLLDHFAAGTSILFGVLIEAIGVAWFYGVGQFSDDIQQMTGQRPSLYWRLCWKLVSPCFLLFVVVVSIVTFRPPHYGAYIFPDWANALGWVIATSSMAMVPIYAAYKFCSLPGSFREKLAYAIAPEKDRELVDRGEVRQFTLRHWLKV
# Yeast lifespan up = yeast lifespan extension; S. cerevisiae growth with nicotinamide, OD615; deaD strain in restrictive glucose medium; inhibition of the nicotinamide effect, % at 10 µM; 0.68% of 130,000 active; AID 775;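 active means inhibition above a set limit, placed 3 SD over the median of all compounds, cut at about 26% in these data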;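 further: 0% = nicotinamide-treated wells and 100% = cells grown without nicotinamide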
#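 Measured by: optical density (absorbance) at 615 nm; System: modified budding yeast, DeaD strain; Medium: restrictive CSMM-D dextrose medium; Timing: 4 h preincubation then 48 h treatment at 30 °C.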
# WT yeast gro inh = growth inhibition of WT yeast, mitochondrial fusion screen; AID 1362; 2.1% of 190,000 active; inhibition, % at 10 µM; mitochondrial fusion phenotypic screen, WT strain; in the data active means inhibition above about 58%; tested in S. cerevisiae
# Yeast growth inh = reduces growth of yeast BB579 in restrictive medium. inhibition, % at 10 µM. 0.51% of 140,000 active. S. cerevisiae BB579 growth, OD615, 48 h. AID 804;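 active means inhibition above a set limit, 3 SD over the mean compound inhibition, cut at about 44% in these data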
#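 Test system: DeaD yeast strain BB579 / Buffer or medium: restrictive glucose-based CSMM-D medium / Doses: single 10 µM dose / Schedule: 4 h cell preincubation, 48 h compound exposure, 30 °C humidified / Technique: culture absorbance at 615 nm / Controls: amphotericin B positive control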
# RAM network inh = blocks the yeast RAM network | inhibition, % at 50 µM | S. cerevisiae dse1pr::URA3 reporter, 5-FOA growth OD615, 2 d; analog-sensitive cbk1-as2 kinase mutant strain | AID 868 | 1.8% of 190,000 active;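 active means inhibition above a set limit, 3 SD over mean compound inhibition, cut at about 8.4% in these data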;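 further: 0% = DMSO-only wells with no growth and 100% = 10 µM 1-NA-PP1 full growth; inhibition rescues growth on 5-FOA so higher OD means more RAM inhibition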
# Measles CPE = protection of cells from measles virus; Measles virus-infected cells, CPE protection, absorbance; protection (pct of control), % at 4 µM; 1.5% of 140,000 active; AID 841; in the data active means protection mostly above about 24%, no sharp cut-off; inactive means mostly below about 26%
# Starred values were filed as active, the others as inactive; x = not tested or not shown.
SMILES,hDAT+cocaine,Yeast lifespan up,WT yeast gro inh,Yeast growth inh,RAM network inh,Measles CPE
Cc1cc(C)c(NC(=O)COc2ccccc2C(=O)Nc2ccc3c(c2)oc2ccccc23)c(C)c1,0.0074,-7,7,-32,6,13
CCC1=NN2C(=N)/C(=C\c3cccn3-c3cccc(Cl)c3)C(=O)N=C2S1,x,x,62*,x,2,x
CSc1ncc(S(=O)(=O)c2ccccc2)c(=O)[nH]1,x,x,0,x,1,x
CNC(=S)NNC(=O)c1sc2cc(C(F)(F)F)cnc2c1-c1ccccn1,x,x,-28,x,8.6*,x
COc1ccc(N(C)S(=O)(=O)c2cccc(C(=O)N(C)Cc3ccc(C)o3)c2)cc1,x,x,2,x,-1,x
COc1coc(C(O)C[N+](=O)[O-])cc1=O (stereo unspecified),x,6,-5,-32,0,7
CS(=O)(=O)NCC(c1ccco1)N1CCN(c2ccc(F)cc2)CC1 (stereo unspecified),x,8,-12,-8,0,63*
CCCCC(O)(C(NC=O)C(=O)OC)C(F)(F)F (stereo unspecified),-8.6*,-11,19,-26,1,32
Cc1ccc(-c2cc3c(N=O)c4ccccc4c-3n[nH]2)cc1,x,x,64*,x,4,x
CCOC(=O)c1ccc(-c2cc(C)no2)[nH]1,x,-6,7,-5,0,10
CC(C)(C)NS(=O)(=O)c1ccc(NS(C)(=O)=O)cc1,0.94,-8,-49,-8,2,45*
Cc1nnc(-c2cccc(Br)c2)c2cn(-c3ccc(Br)cc3)nc12,0.92,-11,59,-21,2,6
N#CCSCC(=O)Nc1ccc(F)cc1,-0.28,-4,-11,2,1,54*
CCCCN(CCCC)c1ncnc2nc[nH]c12,x,x,78*,x,1,x
CCOc1ccc(OCc2ccc(C(=O)N/N=C(\C)c3ccccn3)cc2)cc1,x,x,5,x,-1,x
CN(C(=O)c1cccnc1)c1nnc(-c2cnccn2)s1,0.25,-12,-1,-8,1,3
Cc1cc(C)c2nc(NNC(=O)c3cc(=O)c4ccccc4o3)sc2c1,x,x,-10,x,9.5*,x
O=C(OCC(=O)N1CCN(c2ccccc2)CC1)c1ccc[n+]([O-])c1,x,x,2,x,3,x
COc1ccc(NC(=O)c2cc(S(=O)(=O)N(Cc3ccccc3)c3ccccc3)ccc2Cl)cn1,x,9,22,-45,7,39*
O=[N+]([O-])c1ccc(N2CCCCC2)cc1NCCOc1ccccc1,x,3,6,-1,6,18
CC(C)CNS(=O)(=O)c1ccc(S(=O)(=O)N2CCCN(Cc3ccccc3)C2)cc1,0.84,-23,83*,-4,0,10
CCC1C(=O)Nc2nc(-c3ccccc3)c(-c3ccccc3)n2N=C1C (stereo unspecified),0.19,-6,39,-38,0,16
COc1ccc(N2CCN(Cc3nc(-c4ccccc4)no3)CC2)cc1,x,x,8,x,1,x
CCCn1nnc(NC(=S)NC(=O)c2cccs2)n1,x,6,8,-37,0,0
Cc1cccc(-c2ncc(CN3CCCC(CO)(Cc4ccccc4C)C3)cn2)c1 (stereo unspecified),x,x,60*,x,-2,x
SMILES,hDAT+cocaine,Yeast lifespan up,WT yeast gro inh,Yeast growth inh,RAM network inh,Measles CPE
Cc1cc(C)c(C(=O)Nc2ccc(Br)c(C(F)(F)F)c2)c(C)c1,x,3,81*,-12,7,22
CC1CN(C(=O)COC(=O)c2cccs2)CC(C)O1 (stereo unspecified),x,0,15,-20,-1,36*
CC(C)(C)C(=O)Nc1ccc(C(=O)NNC(=O)Cc2ccccc2)cc1,-0.56,-9,0,-25,3,6
N=C1C(c2nc3ccccc3s2)=C(O)CN1c1ccccc1,x,x,3,x,6,x
O=C(NCC1CC1)c1cc(-c2ccccc2)nn1CC1CC(c2cccc([N+](=O)[O-])c2)=NO1 (stereo unspecified),0.026,x,x,x,x,x
CCCCCOC(=O)NC1CCS(=O)(=O)C1 (stereo unspecified),x,x,-12,x,4,x
Cc1ccc(C(=O)NNC(=S)NC(=O)c2ccc(Cl)cc2)cc1,-1.7,95*,26,-32,1,3
CC(=O)c1ccc(NC(=O)c2ccc(CSc3ccccc3)o2)cc1,x,-7,44,-42,8.6*,7
C=CCOC(=O)Nc1snnc1C,-0.054,-7,-27,-12,2,5
O=S(=O)(Nc1nc2ccccc2nc1Nc1cccc(S(=O)(=O)N2CCCCC2)c1)c1ccccc1,x,8,-10,-10,5,18
N#C/C(=N/O)c1nc(-c2ccc(F)cc2)cs1,x,-3,2,54*,-1,11
O=C(NCC(c1ccco1)N1CCCCC1)c1ccc(OCc2ccccc2)cc1 (stereo unspecified),x,x,71*,x,-1,x
Cc1ccccc1C(=O)c1c[nH]c(C(=O)N=CN(C)C)c1,x,x,6,x,5,x
Cc1ccc2cc(C)c3nnc(SCC(=O)c4cccs4)n3c2c1C,x,-5,9,-61,2,7
Cc1cc(NS(=O)(=O)c2ccc(NC(=O)C(C)Oc3ccc4c(C)cc(=O)oc4c3)cc2)no1 (stereo unspecified),0.59,17,10,-40,10*,5
CS(=O)(=O)N(Cc1ccc(C(=O)NC2CCCC2)cc1)c1ccccc1,x,x,-3,x,6,x
S=C(Nc1ccccc1Oc1ccccc1)NC1CCCC1,x,x,68*,x,4,x
CCc1ccc(N(CC(=O)NC2CCCC2)S(=O)(=O)c2c(C)noc2C)cc1,0.77,0,-3,-99,9.0*,17
O=C1CC(c2ccncc2)c2cc3c(cc2N1)OCCO3 (stereo unspecified),0.011,7,6,3,1,4
Cc1cc(NC(=O)CN2C(=O)CCSc3ccccc32)no1,x,x,-9,x,2,x
CS(=O)(=O)N1CCCC(C(=O)NCc2ccccc2Cl)C1 (stereo unspecified),-0.055,3,35,-41,2,42*
O=C(Nc1ccc(Cl)cc1)/C(=C/c1cccc(O)c1)c1nc2ccccc2s1,x,-3,54,-28,8.5*,3
O=c1c2ccccc2c(C=Nc2ccc(S(=O)(=O)N3CCCCC3)cc2)c(O)n1-c1ccc(Cl)cn1,x,20,-12,-50,5,6
COc1ccc(Oc2coc3c(CN(C)C)c(O)ccc3c2=O)cc1,-0.86,-23,10,-32,2,32
